Where “and” joins values, the source holds several entries; their conditions need not be identical. Equal values may be shown once.
Columns and labels:
[1] = system: OCI-LY1; test: Proliferation of OCI-LY1 cells; format: cell-based, human; details: for proliferation: OCI-LY1, increasing doses, 72h
[2] = system: MEC-1; test: Proliferation of MEC-1 cells; format: cell-based, human; details: for proliferation: MEC-1, increasing doses, 72h
[3] = system: primary CLL cells; test: Proliferation of CpG stimulated primary CLL cells; format: cell-based, human; details: for proliferation of CpG stimulated primary CLL cells: increasing doses, 72h continuously or 4h followed by washout
Summary of the method: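 Primary CLL cells came from patients meeting 2008 IWCLL criteria. They were either stimulated with CpG oligonucleotides (TLR9 agonist) or left unstimulated (basal). Cells were given increasing concentrations of test compound, either continuously for 72 h or for 4 h followed by washout. Proliferation was measured by MTS assay. Data are shown per individual patient, with averages.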

[4] = system: primary CLL cells co-cultured on stromal cells (9–15c and Hs27); test: CLL cell viability in stromal co-culture; format: cell-based, human; details: 1, 2 or 5μM, 72 h
[5] = molecular target: bromodomain of CBP (Homo sapiens, UniProt Q92793); test: Binding affinity
Sequence of bromodomain of CBP (Q92793 1085-1192 limits assumed): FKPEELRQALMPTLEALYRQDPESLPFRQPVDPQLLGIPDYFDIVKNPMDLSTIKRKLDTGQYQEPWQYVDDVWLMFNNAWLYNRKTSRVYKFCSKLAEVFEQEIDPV

[6] = system: stromal cells (9–15c and Hs27); test: Stromal cell viability; format: cell-based
[7] = Plasma exposure in Ba/F3 splenomegaly mouse model; format: in vivo; details: 2 mg/kg
[8] = system: Eμ-Myc/TCL1 leukemia/lymphoma
[9] = Plasma levels in wild type B6 mice; format: in vivo; details: B6, mouse, oral, 20 mg/kg
[10] = Half-life in dogs; details: dog, in vivo
[11] = system: Eμ-TCL1 CD5/CD19 positive CLL-like leukemia; test: Eμ-TCL1 transgenic mice with de novo leukemia, tumor burden; format: in vivo, mouse
[12] = system: healthy T-cells; test: Proliferation of healthy T-cells stimulated with CD3/CD28 agonist antibodies; format: cell-based, human; details: washout conditions
[13] = system: Ba/F3 (murine interleukin-3 dependent pro-B cell line) splenomegaly
[14] = system: BET family members; test: Blocking interactions mediated by the four BET family members; format: biochemical
[15] = Half-life in rodents; details: in vivo
[16] = Plasma drug levels in MV4-11 tumor xenograft SCID mice; format: in vivo; details: mouse
[17] = molecular target: T1, bromodomain of EP300 (p300) (Homo sapiens, UniProt Q09472); test: Binding affinity
T1 sequence (Q09472 1049-1156 limits assumed): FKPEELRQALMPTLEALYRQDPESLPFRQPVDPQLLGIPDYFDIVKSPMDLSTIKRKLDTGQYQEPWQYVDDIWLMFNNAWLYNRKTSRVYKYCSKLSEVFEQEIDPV

Cc1sc2c(c1C)C(c1ccc(Cl)cc1)=N[C@@H](CC(=O)OC(C)(C)C)c1nnc(C)n1-2 [JQ1, reference compound]
proliferation [1]: Dose dependent decrease of proliferation
proliferation [2]: Dose dependent decrease of proliferation
proliferation of CpG stimulated primary CLL cells [3]: Dose-dependent decrease of proliferation

Cc1noc(C)c1-c1cnc2c(-c3ccc(C(=O)O)cc3)cn([C@@H](C)c3ccccn3)c2c1 [PLX51107]
cytotoxicity on CLL cells [4]: induces significant cytotoxicity
Kd [5]: ~100 nM
effect on stromal cell viability [6]: no effect on stromal cell viability
IC50 compared to iBET762, JQ1, or OTX015 ([1]; OCI-LY1): lower IC50
proliferation [1]: Dose dependent decrease of proliferation
AUC(0-t) [7]: 17700 ng·h/mL and 40 µM·h
IC50 compared to iBET762, JQ1, or OTX015 ([2]; MEC-1): lower IC50
proliferation [2]: Dose dependent decrease of proliferation
survival ([8]; 20 mg/kg, qd, oral gavage, 70 days treatment): significantly prolonged survival
tolerability ([8]; mouse, in vivo): well tolerated
AUC(0-t) [9]: 96700 ng·h/mL and 220 µM·h
inhibition of proliferation or toxicity ([3]; CLL cells under basal condition): not observed
proliferation of CpG stimulated primary CLL cells [3]: Dose-dependent decrease of proliferation
half-life [10]: < 3 h
leukemic disease burden in peripheral blood and spleen vs vehicle ([11]; 20 mg/kg daily, oral gavage, eight days): significantly reduced leukemic disease burden
reduction of tumor burden compared with OTX015 (50 mg/kg, qd) ([11]; PLX51107 20 mg/kg, qd, thirty day study): more effective than OTX015
anti-proliferative effect [12]: no anti-proliferative effect
inhibition of splenomegaly ([13]; 2 mg/kg PLX51107 dose): Approximately 75%
tolerability ([13]; mouse, in vivo): well tolerated
potency in blocking interactions mediated by the four BET family members [14]: low nanomolar potency
half-life [15]: < 3 h
AUC(0-t) [16]: 90100 ng·h/mL and 205 µM·h
half-life [16]: 2.8 h
Kd [17]: ~100 nM

Cc1sc2c(c1C)C(c1ccc(Cl)cc1)=N[C@@H](CC(=O)Nc1ccc(O)cc1)c1nnc(C)n1-2 [OTX015, reference compound]
proliferation [1]: Dose dependent decrease of proliferation
proliferation [2]: Dose dependent decrease of proliferation
proliferation of CpG stimulated primary CLL cells [3]: Dose-dependent decrease of proliferation
efficacy on splenomegaly relative to 2 mg/kg PLX51107 ([13]; 25 mg/kg OTX015): same level of efficacy

CCNC(=O)C[C@@H]1N=C(c2ccc(Cl)cc2)c2cc(OC)ccc2-n2c(C)nnc21 [iBET762]
proliferation of CpG stimulated primary CLL cells [3]: Dose-dependent decrease of proliferation
